Laboratory results published in ChEMBL document CHEMBL4706672 (J Med Chem, 2021).
Active and inactive are the calls of the source. The calls are words filed in the database; no cut-off is given here.

Columns and labels:
BXPC-3 [1] = assay: Reduction in NQO1 expression in human BxPC-3 cells at 2 to 6 uM incubated for 12 hrs in presence of proteasome inhibitor MG132 by western blot analysis; assay type: functional, cell-based; details: dose 2-6 µM
Outline: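 Immunoblot of BxPC-3 cells given a 2 h pretreatment with MG132 at 10 μM, then test agent for 12 h. Cell lysis, BCA assay, SDS-PAGE/PVDF, probed for STAT3, pSTAT3 and NQO1 with GAPDH as reference.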

[2] = biological target: T1, Protein cereblon/Signal transducer and activator of transcription 3 (Homo sapiens, UniProt P40763+Q96SW2); assay: Protac activity at CRBN/STAT3 in human BxPC-3 cells assessed as increase in inhibition of STAT3 protein levels at 2 to 3 uM incubated for 16 hrs in presence of protein synthesis inhibitor cycloheximide by western blot analysis; assay type: cell-based; details: dose 2-3 µM
Outline: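 BxPC-3 cells pretreated 1 h with cycloheximide, then test agent for 16 h. Lysates immunoblotted for STAT3 and NQO1 against GAPDH, fluorescent imaging.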

BXPC-3 [3] = assay: Antiproliferative activity against ZFP91 knockdown human BxPC-3 cells assessed as reduction in cell viability incubated for 48 hrs by MTT assay; assay type: functional, cell-based; details: BXPC-3, 48 h
Outline: (§1)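 BxPC-3 cells were transfected with ZFP91 siRNA or scrambled control siRNA using Lipofectamine RNAiMAX in Opti-MEM, 5 pmol siRNA per complex. Compound was added together with the siRNA complex.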

[4] = biological target: Protein cereblon/E3 ubiquitin-protein ligase ZFP91 (Homo sapiens, UniProt Q96SW2+Q96JP5); assay: Protac activity at CRBN/ZFP91 in human BxPC-3 cells assessed as induction of ZF91 degradation incubated for 24 hrs by western blot analysis; assay type: cell-based
Outline: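 BxPC-3 cells treated for 4, 16 or 24 h across a concentration series. ZFP91 immunoblotted against GAPDH; bands quantified by densitometry, DC50 calculated from dose-response curves of the densitometry.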

[5] = biological target: Protein cereblon/Histone-lysine N-methyltransferase PRDM16 (Homo sapiens) (UniProt Q96SW2+Q9HAZ2); assay: Protac activity at CRBN/PRDM16 in human BxPC-3 cells assessed as PRDM16 degradation incubated for 16 hrs by proteomic analysis; assay type: cell-based
Outline: (§2)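 TMT 10plex proteomics. […] Samples (75 μg) were reduced with DTT, alkylated with 2-chloroacetamide, acetone-precipitated, trypsin-digested overnight at 37 °C and TMT-labeled for LC-MS/MS relative quantitation.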

[6] = biological target: Protein cereblon/Dynein light chain Tctex-type 1 (Homo sapiens) (UniProt Q96SW2+P63172); assay: Protac activity at CRBN/DYNLT1 in human BxPC-3 cells assessed as DYNLT1 degradation incubated for 16 hrs by proteomic analysis; assay type: cell-based; outline: as §2
[7] = Upregulation of BACH1 protein levels in human BxPC-3 cells incubated for 16 hrs by proteomic analysis; assay type: functional
Outline: (§3)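 BxPC-3 cells exposed 16 h in triplicate (control, PROTAC) or duplicate (other arms); lysed in RIPA at 4 °C, 75 μg protein per sample. Reduced with DTT (1 h, 55 °C), alkylated with 2-chloroacetamide, acetone-precipitated, trypsin-digested overnight at 37 °C, TMT 10plex labelled, relative quantitation by LC-tandem MS.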

[8] = Upregulation of DNAJB9 protein levels in human BxPC-3 cells incubated for 16 hrs by proteomic analysis; assay type: functional; outline: as §3
BXPC-3 [9] = assay: Antiproliferative activity against human BxPC-3 cells harboring ZFP91siRNA assessed as reduction in cell viability incubated for 48 hrs by MTT assay; assay type: functional, cell-based; details: BXPC-3, 48 h; outline: as §1
[10] = biological target: Protein cereblon/Cyclin-D1-binding protein 1 (Homo sapiens) (UniProt Q96SW2+O95273); assay: Protac activity at CRBN/CCNDBP1 in human BxPC-3 cells assessed as CCNDBP1 degradation incubated for 16 hrs by proteomic analysis; assay type: cell-based; outline: as §2
[11] = biological target: Protein cereblon/Desmoplakin (Homo sapiens) (UniProt Q96SW2+P15924); assay: Protac activity at CRBN/DSP in human BxPC-3 cells assessed as DSP degradation incubated for 16 hrs by proteomic analysis; assay type: cell-based; outline: as §2
[12] = biological target: Protein cereblon/Nectin-1 (Homo sapiens) (UniProt Q96SW2+Q15223); assay: Protac activity at CRBN/Nectin-1 in human BxPC-3 cells assessed as Nectin-1 degradation incubated for 16 hrs by proteomic analysis; assay type: cell-based; outline: as §2
[13] = biological target: Protein cereblon/Epithelial discoidin domain-containing receptor 1 (Homo sapiens) (UniProt Q08345+Q96SW2); assay: Protac activity at CRBN/DDR1 in human BxPC-3 cells assessed as DDR1 degradation incubated for 16 hrs by proteomic analysis; assay type: cell-based; outline: as §2
[14] = biological target: T1, Protein cereblon/Signal transducer and activator of transcription 3; assay: Protac activity at CRBN/STAT3 in human BxPC-3 cells assessed as STAT3 degradation incubated for 16 hrs by proteomic analysis; assay type: cell-based; outline: as §3
[15] = biological target: Protein cereblon/SET domain-containing protein 4 (Homo sapiens) (UniProt Q96SW2+Q9NVD3); assay: Protac activity at CRBN/SETD4 in human BxPC-3 cells assessed as SETD4 degradation incubated for 16 hrs by proteomic analysis; assay type: cell-based; outline: as §2

T1 sequence (P40763 2-770 limits assumed): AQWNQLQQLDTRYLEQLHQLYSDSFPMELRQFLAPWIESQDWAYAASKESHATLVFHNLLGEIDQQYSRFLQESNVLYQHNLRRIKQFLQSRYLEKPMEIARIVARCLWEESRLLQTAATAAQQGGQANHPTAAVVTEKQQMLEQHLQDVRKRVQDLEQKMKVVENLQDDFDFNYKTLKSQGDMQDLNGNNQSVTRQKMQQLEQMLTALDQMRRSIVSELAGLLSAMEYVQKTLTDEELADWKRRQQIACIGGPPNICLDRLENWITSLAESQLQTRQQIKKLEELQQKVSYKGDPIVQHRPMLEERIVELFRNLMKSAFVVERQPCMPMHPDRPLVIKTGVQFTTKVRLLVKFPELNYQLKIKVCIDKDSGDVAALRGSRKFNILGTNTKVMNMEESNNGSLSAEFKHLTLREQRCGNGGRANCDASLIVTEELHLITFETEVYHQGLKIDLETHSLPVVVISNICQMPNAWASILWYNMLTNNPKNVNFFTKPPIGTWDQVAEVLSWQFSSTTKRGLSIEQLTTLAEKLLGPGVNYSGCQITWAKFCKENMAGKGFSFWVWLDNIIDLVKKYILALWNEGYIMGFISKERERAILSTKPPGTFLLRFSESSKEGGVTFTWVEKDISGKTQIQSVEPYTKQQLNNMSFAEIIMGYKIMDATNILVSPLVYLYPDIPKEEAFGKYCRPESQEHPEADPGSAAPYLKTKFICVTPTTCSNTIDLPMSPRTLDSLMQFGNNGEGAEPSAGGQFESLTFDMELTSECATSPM
T1 sequence (Q96SW2 whole entry partner): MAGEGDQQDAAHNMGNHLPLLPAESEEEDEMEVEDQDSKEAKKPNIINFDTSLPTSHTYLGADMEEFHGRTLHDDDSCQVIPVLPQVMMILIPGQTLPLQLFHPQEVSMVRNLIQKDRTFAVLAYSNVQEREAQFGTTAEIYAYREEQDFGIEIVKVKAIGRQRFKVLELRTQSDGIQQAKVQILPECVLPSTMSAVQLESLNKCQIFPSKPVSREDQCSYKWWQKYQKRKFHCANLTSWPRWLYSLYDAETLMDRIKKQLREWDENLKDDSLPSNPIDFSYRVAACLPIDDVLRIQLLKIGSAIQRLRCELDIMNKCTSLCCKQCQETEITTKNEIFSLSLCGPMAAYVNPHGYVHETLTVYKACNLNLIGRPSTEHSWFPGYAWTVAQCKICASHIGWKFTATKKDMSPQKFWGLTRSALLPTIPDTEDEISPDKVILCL
Protein cereblon/Cyclin-D1-binding protein 1 (Homo sapiens), sequence (O95273 whole entry, looked up): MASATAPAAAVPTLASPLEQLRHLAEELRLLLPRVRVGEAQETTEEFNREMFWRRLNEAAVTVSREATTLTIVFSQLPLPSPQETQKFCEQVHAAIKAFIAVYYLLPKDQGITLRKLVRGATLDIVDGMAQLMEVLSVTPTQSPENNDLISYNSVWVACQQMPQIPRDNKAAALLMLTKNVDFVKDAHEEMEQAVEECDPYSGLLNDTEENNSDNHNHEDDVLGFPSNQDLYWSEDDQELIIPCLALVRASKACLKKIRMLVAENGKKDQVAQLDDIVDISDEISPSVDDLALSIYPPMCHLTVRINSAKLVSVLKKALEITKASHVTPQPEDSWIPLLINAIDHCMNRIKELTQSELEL
Protein cereblon/Cyclin-D1-binding protein 1 (Homo sapiens), sequence (Q96SW2 whole entry, looked up): as the sequence (Q96SW2 whole entry partner) above
Protein cereblon/Desmoplakin (Homo sapiens), sequence (P15924 whole entry, looked up): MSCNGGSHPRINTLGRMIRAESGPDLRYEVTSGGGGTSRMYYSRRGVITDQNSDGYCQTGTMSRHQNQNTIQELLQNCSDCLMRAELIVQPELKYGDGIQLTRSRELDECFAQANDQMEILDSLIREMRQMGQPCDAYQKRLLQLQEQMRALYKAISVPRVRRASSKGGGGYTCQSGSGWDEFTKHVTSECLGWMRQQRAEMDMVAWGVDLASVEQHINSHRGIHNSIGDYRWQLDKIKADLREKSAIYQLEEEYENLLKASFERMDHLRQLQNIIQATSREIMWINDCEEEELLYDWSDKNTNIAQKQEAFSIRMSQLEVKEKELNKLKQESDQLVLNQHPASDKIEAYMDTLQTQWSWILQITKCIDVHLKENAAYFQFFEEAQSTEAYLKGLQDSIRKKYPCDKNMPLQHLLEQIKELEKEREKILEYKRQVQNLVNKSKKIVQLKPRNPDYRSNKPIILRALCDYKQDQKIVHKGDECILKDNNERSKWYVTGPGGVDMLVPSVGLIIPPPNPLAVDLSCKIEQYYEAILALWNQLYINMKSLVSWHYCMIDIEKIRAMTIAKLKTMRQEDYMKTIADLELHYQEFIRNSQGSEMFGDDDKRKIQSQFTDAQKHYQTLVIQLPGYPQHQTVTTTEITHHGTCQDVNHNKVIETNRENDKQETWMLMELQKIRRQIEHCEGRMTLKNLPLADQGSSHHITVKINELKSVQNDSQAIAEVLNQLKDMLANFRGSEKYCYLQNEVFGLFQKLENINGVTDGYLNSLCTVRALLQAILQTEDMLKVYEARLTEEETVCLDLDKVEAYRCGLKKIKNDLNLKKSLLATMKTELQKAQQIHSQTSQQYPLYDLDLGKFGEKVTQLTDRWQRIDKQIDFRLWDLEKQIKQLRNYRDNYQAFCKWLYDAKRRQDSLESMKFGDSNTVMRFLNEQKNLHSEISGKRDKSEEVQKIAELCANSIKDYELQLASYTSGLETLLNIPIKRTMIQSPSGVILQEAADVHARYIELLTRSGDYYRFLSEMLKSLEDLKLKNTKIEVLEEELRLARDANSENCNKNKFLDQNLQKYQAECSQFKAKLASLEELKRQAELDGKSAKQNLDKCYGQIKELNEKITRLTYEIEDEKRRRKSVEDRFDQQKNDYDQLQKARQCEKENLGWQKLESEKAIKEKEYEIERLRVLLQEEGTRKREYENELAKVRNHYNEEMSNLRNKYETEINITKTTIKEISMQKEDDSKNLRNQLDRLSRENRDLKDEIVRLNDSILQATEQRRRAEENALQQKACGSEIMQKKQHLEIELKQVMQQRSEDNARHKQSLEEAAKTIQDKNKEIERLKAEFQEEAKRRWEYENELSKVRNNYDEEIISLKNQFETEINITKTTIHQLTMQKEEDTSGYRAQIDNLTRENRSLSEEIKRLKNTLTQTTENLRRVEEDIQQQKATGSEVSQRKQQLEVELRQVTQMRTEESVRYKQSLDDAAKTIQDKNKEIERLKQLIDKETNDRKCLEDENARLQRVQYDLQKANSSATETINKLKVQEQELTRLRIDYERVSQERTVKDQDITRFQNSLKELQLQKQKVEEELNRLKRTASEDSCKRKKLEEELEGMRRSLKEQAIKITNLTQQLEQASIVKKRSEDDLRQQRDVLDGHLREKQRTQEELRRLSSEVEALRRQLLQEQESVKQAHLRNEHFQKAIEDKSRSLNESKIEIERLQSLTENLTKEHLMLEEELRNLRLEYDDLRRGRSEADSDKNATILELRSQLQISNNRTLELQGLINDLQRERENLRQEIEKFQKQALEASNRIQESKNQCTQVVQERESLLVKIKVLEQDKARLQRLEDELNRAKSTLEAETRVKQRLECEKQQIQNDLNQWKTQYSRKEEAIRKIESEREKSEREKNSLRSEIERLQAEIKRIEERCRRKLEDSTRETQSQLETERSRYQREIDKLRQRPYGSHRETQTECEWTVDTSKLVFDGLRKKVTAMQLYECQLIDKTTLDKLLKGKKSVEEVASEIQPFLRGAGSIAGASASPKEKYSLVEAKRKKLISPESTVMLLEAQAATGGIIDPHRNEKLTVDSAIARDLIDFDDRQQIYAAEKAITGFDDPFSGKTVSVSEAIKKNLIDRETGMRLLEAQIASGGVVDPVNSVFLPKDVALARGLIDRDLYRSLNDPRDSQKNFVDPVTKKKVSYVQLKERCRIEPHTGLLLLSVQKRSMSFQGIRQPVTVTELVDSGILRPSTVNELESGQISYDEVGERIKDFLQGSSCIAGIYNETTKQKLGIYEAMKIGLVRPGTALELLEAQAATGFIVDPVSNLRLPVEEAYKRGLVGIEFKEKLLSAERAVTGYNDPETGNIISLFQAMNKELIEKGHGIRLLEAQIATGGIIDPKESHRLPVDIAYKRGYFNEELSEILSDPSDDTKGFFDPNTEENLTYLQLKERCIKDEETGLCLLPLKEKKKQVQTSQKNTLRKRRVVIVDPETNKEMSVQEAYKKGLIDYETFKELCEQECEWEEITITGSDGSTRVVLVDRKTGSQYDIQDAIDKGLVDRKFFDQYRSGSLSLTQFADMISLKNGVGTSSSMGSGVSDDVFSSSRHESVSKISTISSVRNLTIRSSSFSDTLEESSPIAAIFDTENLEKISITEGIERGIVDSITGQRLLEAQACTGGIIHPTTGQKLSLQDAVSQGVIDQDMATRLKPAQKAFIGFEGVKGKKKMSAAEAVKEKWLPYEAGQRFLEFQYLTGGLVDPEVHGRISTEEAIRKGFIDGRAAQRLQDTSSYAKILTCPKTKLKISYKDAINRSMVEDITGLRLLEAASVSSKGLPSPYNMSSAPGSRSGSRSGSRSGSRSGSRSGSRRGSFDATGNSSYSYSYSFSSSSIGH
Protein cereblon/Desmoplakin (Homo sapiens), sequence (Q96SW2 whole entry, looked up): as the sequence (Q96SW2 whole entry partner) above
Protein cereblon/Nectin-1 (Homo sapiens), sequence (Q15223 whole entry, looked up, the tested form may be a part): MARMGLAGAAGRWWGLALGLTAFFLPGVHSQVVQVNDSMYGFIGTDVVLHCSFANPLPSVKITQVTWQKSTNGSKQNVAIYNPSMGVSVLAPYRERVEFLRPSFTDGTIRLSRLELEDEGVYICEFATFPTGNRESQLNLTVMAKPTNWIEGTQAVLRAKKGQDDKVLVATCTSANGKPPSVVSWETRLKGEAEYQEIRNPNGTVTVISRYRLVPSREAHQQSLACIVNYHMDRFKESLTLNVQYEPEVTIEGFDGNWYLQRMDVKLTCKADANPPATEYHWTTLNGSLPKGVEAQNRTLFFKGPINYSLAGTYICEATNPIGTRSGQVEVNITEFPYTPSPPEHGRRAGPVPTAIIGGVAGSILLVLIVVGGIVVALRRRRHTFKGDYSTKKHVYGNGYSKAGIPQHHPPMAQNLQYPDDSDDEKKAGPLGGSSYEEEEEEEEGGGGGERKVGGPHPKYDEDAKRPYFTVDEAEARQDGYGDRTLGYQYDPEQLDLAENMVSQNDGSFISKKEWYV
Protein cereblon/Nectin-1 (Homo sapiens), sequence (Q96SW2 whole entry, looked up, the tested form may be a part): as the sequence (Q96SW2 whole entry partner) above

Activity [2]: Active
IC50 (BXPC-3 [3]): 2100 nM
DC50 [4]: 60 nM
log2FC [5]: -0.6
log2FC [6]: -0.97
IC50 (BXPC-3 [9]): 1200 nM
log2FC [10]: -0.59
log2FC [11]: -0.7
log2FC [12]: -0.63
log2FC [13]: -0.73
log2FC [14]: -0.69
log2FC [15]: -0.86
SMILES: O=C1CCC(N2C(=O)c3cccc(NCCCCCC4CCN(CCNC(=O)c5cc6c(o5)C(=O)c5ccccc5C6=O)CC4)c3C2=O)C(=O)N1 (stereo not given)
Activity (BXPC-3 [1]): Active
log2FC [7]: 0.6
log2FC [8]: 1.35
